From paper PMC3390648 (The Journal of Biological Chemistry, 2012)

B1: Pol1-F1463A (protein)
chain: MSSKSEKLEKLRKLQAARNGTSIDDYEGDESDGDRIYDEIDEKEYRARKRQELLHDDFVVDDDGVGYVDRGVEEDWREVDNSSSDEDTGNLASKDSKRKKNIKREKDHQITDMLRTQHSKSTLLAHAKKSQKKSIPIDNFDDILGEFESGEVEKPNILLPSKLRENLNSSPTSEFKSSIKRVNGNDESSHDAGISKKVKIDPDSSTDKYLEIESSPLKLQSRKLRYANDVQDLLDDVENSPVVATKRQNVLQDTLLANPPSAQSLADEEDDEDSDEDIILKRRTMRSVTTTRRVNIDSRSNPSTSPFVTAPGTPIGIKGLTPSKSLQSNTDVATLAVNVKKEDVVDPETDTFQMFWLDYCEVNNTLILFGKVKLKDDNCVSAMVQINGLCRELFFLPREGKTPTDIHEEIIPLLMDKYGLDNIRAKPQKMKYSFELPDIPSESDYLKVLLPYQTPKSSRDTIPSDLSSDTFYHVFGGNSNIFESFVIQNRIMGPCWLDIKGADFNSIRNASHCAVEVSVDKPQNITPTTTKTMPNLRCLSLSIQTLMNPKENKQEIVSITLSAYRNISLDSPIPENIKPDDLCTLVRPPQSTSFPLGLAALAKQKLPGRVRLFNNEKAMLSCFCAMLKVEDPDVIIGHRLQNVYLDVLAHRMHDLNIPTFSSIGRRLRRTWPEKFGRGNSNMNHFFISDICSGRLICDIANEMGQSLTPKCQSWDLSEMYQVTCEKEHKPLDIDYQNPQYQNDVNSMTMALQENITNCMISAEVSYRIQLLTLTKQLTNLAGNAWAQTLGGTRAGRNEYILLHEFSRNGFIVPDKEGNRSRAQKQRQNEENADAPVNSKKAKYQGGLVFEPEKGLHKNYVLVMDFNSLYPSIIQEFNICFTTVDRNKEDIDELPSVPPSEVDQGVLPRLLANLVDRRREVKKVMKTETDPHKRVQCDIRQQALKLTANSMYGCLGYVNSRFYAKPLAMLVTNKGREILMNTRQLAESMNLLVVYGDTDSVMIDTGCDNYADAIKIGLGFKRLVNERYRLLEIDIDNVFKKLLLHAKKKYAALTVNLDKNGNGTTVLEVKGLDMKRREFCPLSRDVSIHVLNTILSDKDPEEALQEVYDYLEDIRIKVETNNIRIDKYKINMKLSKDPKAYPGGKNMPAVQVALRMRKAGRVVKAGSVITFVITKQDEIDNAADTPALSVAERAHALNEVMIKSNNLIPDPQYYLEKQIFAPVERLLERIDSFNVVRLSEALGLDSKKYFRREGGNNNGEDINNLQPLETTITDVERFKDTVTLELSCPSCDKRFPFGGIVSSNYYRVSYNGLQCKHCEQLFTPLQLTSQIEHSIRAHISLYYAGWLQCDDSTCGIVTRQVSVFGKRCLNDGCTGVMRYKYSDKQLYNQLLYFDSLFDCEKNKKQELKPIYLPDDLDYPKEQLTESSIKALTEQNRELMETGRSVVQKYLNDCGRRYVDMTSIADFMLN
modifications: left off: 9MYC, end not stated, kept
B2: truncated protein: recombinant form of human pol α with the last 67 amino acids removed (protein, UniProt P09884 1-1395, looked up, fragment)
chain: MAPVHGDDSLSDSGSFVSSRARREKKSKKGRQEALERLKKAKAGEKYKYEVEDFTGVYEEVDEEQYSKLVQARQDDDWIVDDDGIGYVEDGREIFDDDLEDDALDADEKGKDGKARNKDKRNVKKLAVTKPNNIKSMFIACAGKKTADKAVDLSKDGLLGDILQDLNTETPQITPPPVMILKKKRSIGASPNPFSVHTATAVPSGKIASPVSRKEPPLTPVPLKRAEFAGDDVQVESTEEEQESGAMEFEDGDFDEPMEVEEVDLEPMAAKAWDKESEPAEEVKQEADSGKGTVSYLGSFLPDVSCWDIDQEGDSSFSVQEVQVDSSHLPLVKGADEEQVFHFYWLDAYEDQYNQPGVVFLFGKVWIESAETHVSCCVMVKNIERTLYFLPREMKIDLNTGKETGTPISMKDVYEEFDEKIATKYKIMKFKSKPVEKNYAFEIPDVPEKSEYLEVKYSAEMPQLPQDLKGETFSHVFGTNTSSLELFLMNRKIKGPCWLEVKSPQLLNQPVSWCKVEAMALKPDLVNVIKDVSPPPLVVMAFSMKTMQNAKNHQNEIIAMAALVHHSFALDKAAPKPPFQSHFCVVSKPKDCIFPYAFKEVIEKKNVKVEVAATERTLLGFFLAKVHKIDPDIIVGHNIYGFELEVLLQRINVCKAPHWSKIGRLKRSNMPKLGGRSGFGERNATCGRMICDVEISAKELIRCKSYHLSELVQQILKTERVVIPMENIQNMYSESSQLLYLLEHTWKDAKFILQIMCELNVLPLALQITNIAGNIMSRTLMGGRSERNEFLLLHAFYENNYIVPDKQIFRKPQQKLGDEDEEIDGDTNKYKKGRKKAAYAGGLVLDPKVGFYDKFILLLDFNSLYPSIIQEFNICFTTVQRVASEAQKVTEDGEQEQIPELPDPSLEMGILPREIRKLVERRKQVKQLMKQQDLNPDLILQYDIRQKALKLTANSMYGCLGFSYSRFYAKPLAALVTYKGREILMHTKEMVQKMNLEVIYGDTDSIMINTNSTNLEEVFKLGNKVKSEVNKLYKLLEIDIDGVFKSLLLLKKKKYAALVVEPTSDGNYVTKQELKGLDIVRRDWCDLAKDTGNFVIGQILSDQSRDTIVENIQKRLIEIGENVLNGSVPVSQFEINKALTKDPQDYPDKKSLPHVHVALWINSQGGRKVKAGDTVSYVICQDGSNLTASQRAYAPEQLQKQDNLTIDTQYYLAQQIHPVVARICEPIDGIDAVLIATWLGLDPTQFRVHHYHKDEENDALLGGPAQLTDEEKYRDCERFKCPCPTCGTENIYDNVFDGSGTDMEPSLYRCSNIDCKASPLTFTVQLSNKLIMDIRRFIKKYYDGWLICEEPTCRNRTRHLPLQFSRTGPLCPACMKATLQPEYSDKSLYTQLCFY
B3: Pol1 1–1452: Pol1 allele with the sequence encoding the last 16 amino acids removed (protein)
chain: MSSKSEKLEKLRKLQAARNGTSIDDYEGDESDGDRIYDEIDEKEYRARKRQELLHDDFVVDDDGVGYVDRGVEEDWREVDNSSSDEDTGNLASKDSKRKKNIKREKDHQITDMLRTQHSKSTLLAHAKKSQKKSIPIDNFDDILGEFESGEVEKPNILLPSKLRENLNSSPTSEFKSSIKRVNGNDESSHDAGISKKVKIDPDSSTDKYLEIESSPLKLQSRKLRYANDVQDLLDDVENSPVVATKRQNVLQDTLLANPPSAQSLADEEDDEDSDEDIILKRRTMRSVTTTRRVNIDSRSNPSTSPFVTAPGTPIGIKGLTPSKSLQSNTDVATLAVNVKKEDVVDPETDTFQMFWLDYCEVNNTLILFGKVKLKDDNCVSAMVQINGLCRELFFLPREGKTPTDIHEEIIPLLMDKYGLDNIRAKPQKMKYSFELPDIPSESDYLKVLLPYQTPKSSRDTIPSDLSSDTFYHVFGGNSNIFESFVIQNRIMGPCWLDIKGADFNSIRNASHCAVEVSVDKPQNITPTTTKTMPNLRCLSLSIQTLMNPKENKQEIVSITLSAYRNISLDSPIPENIKPDDLCTLVRPPQSTSFPLGLAALAKQKLPGRVRLFNNEKAMLSCFCAMLKVEDPDVIIGHRLQNVYLDVLAHRMHDLNIPTFSSIGRRLRRTWPEKFGRGNSNMNHFFISDICSGRLICDIANEMGQSLTPKCQSWDLSEMYQVTCEKEHKPLDIDYQNPQYQNDVNSMTMALQENITNCMISAEVSYRIQLLTLTKQLTNLAGNAWAQTLGGTRAGRNEYILLHEFSRNGFIVPDKEGNRSRAQKQRQNEENADAPVNSKKAKYQGGLVFEPEKGLHKNYVLVMDFNSLYPSIIQEFNICFTTVDRNKEDIDELPSVPPSEVDQGVLPRLLANLVDRRREVKKVMKTETDPHKRVQCDIRQQALKLTANSMYGCLGYVNSRFYAKPLAMLVTNKGREILMNTRQLAESMNLLVVYGDTDSVMIDTGCDNYADAIKIGLGFKRLVNERYRLLEIDIDNVFKKLLLHAKKKYAALTVNLDKNGNGTTVLEVKGLDMKRREFCPLSRDVSIHVLNTILSDKDPEEALQEVYDYLEDIRIKVETNNIRIDKYKINMKLSKDPKAYPGGKNMPAVQVALRMRKAGRVVKAGSVITFVITKQDEIDNAADTPALSVAERAHALNEVMIKSNNLIPDPQYYLEKQIFAPVERLLERIDSFNVVRLSEALGLDSKKYFRREGGNNNGEDINNLQPLETTITDVERFKDTVTLELSCPSCDKRFPFGGIVSSNYYRVSYNGLQCKHCEQLFTPLQLTSQIEHSIRAHISLYYAGWLQCDDSTCGIVTRQVSVFGKRCLNDGCTGVMRYKYSDKQLYNQLLYFDSLFDCEKNKKQELKPIYLPDDLDYPKEQLTESSIKALTEQNRELMETGRSVVQKYLNDC
modifications: left off: 9MYC, end not stated, kept

Assays:
primase [1] = assay: Immunoprecipitation and immunoblotting, primase; format: cell-based, Saccharomyces cerevisiae; conditions: diploid yeast, anti-HA beads, immunoblotting
B subunit Pol12 = assay: Immunoprecipitation from yeast extracts and mass spectrometry, B subunit; format: cell-based, Saccharomyces cerevisiae; conditions: diploid yeast, anti-Myc beads, spectral counts
Outline: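 Diploid strains grown asynchronously in YPD (1% yeast extract, 2% peptone, 40 μg/ml adenine, 2% glucose). Extracts made from 250 ml mid-log culture (2.5 × 10^9 cells) with 100 mM potassium acetate, then Benzonase-digested (800 units, 30 min, 4 °C). Tagged protein immunoprecipitated on anti-Myc (9E10) magnetic beads. Eluate run 1 cm into SDS gel, cut into 10 bands, trypsin-digested, and analysed by mass spectrometry.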

primase [2] = assay: Immunoprecipitation from yeast extracts and mass spectrometry, primase; format: cell-based, Saccharomyces cerevisiae; conditions: diploid yeast, anti-Myc beads, spectral counts
Outline: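 Asynchronous diploid cultures were grown in YPD. Extracts were made from 250 ml of mid-log cells (2.5 × 10^9) with 100 mM potassium acetate. DNA was digested with 800 units of Benzonase for 30 min at 4 °C before capture on 9E10 magnetic beads. Each sample was run 1 cm into an SDS gel, cut into 10 bands, trypsin-digested and analysed by mass spectrometry.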

Pol12 = assay: Immunoprecipitation and immunoblotting, Pol12; format: cell-based, Saccharomyces cerevisiae; conditions: diploid yeast, anti-HA beads, native cell extracts, immunoblotting
[3] = system: S phase checkpoint pathway (Mec1); assay: Dependence of viability on S phase checkpoint; format: cell-based, Saccharomyces cerevisiae
[4] = system: other replisome components; assay: Immunoprecipitation and immunoblotting, replisome components; format: cell-based, Saccharomyces cerevisiae; conditions: diploid yeast, anti-HA beads, native cell extracts, immunoblotting; relative to wild-type Pol1
B subunit = conditions: last 67 amino acids of recombinant human pol α removed; cited from earlier work
yeast cells = assay: Tetrad analysis, colony formation and growth of yeast cells; format: cell-based, Saccharomyces cerevisiae; conditions: tetrad analysis of meiotic progeny of heterozygous diploid, rich medium YPD
Outline: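 Heterozygous diploids, each carrying one wild-type POL1 copy and one mutant pol1 allele (C-terminal truncation or point mutant), were sporulated. Meiotic progeny were scored by tetrad analysis for germination and colony growth. Medium was rich YPD: 1% yeast extract, 2% peptone, 40 μg/ml adenine, 2% glucose as sole carbon source.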

Molecule | interaction with primase, native cell extracts (primase [1]; native extracts) | interaction with primase, formaldehyde-treated cells (primase [1]; cells treated with 1% formaldehyde, 25 min, 24 °C) | association with B subunit Pol12 (B subunit Pol12) | co-purification with primase (primase [2]) | association with Pol12 (Pol12) | dependence for survival on checkpoint kinases ([3]; Mec1 and Rad53, data not shown) | survival in combination with mec1Δ ([3]; pol1-F1463A combined with mec1Δ (SML1 deleted)) | dependence of viability on checkpoint kinase ([3]; sml1Δ mec1Δ background) | co-purification with other replisome components [4] | interaction with the B subunit (B subunit) | colony formation / viability and growth (yeast cells)
B1 | neither of the mutated forms interacted with primase | neither of the mutated forms interacted with primase | as efficiently as wild-type Pol1 | neither of the mutated alleles of Pol1 co-purified with primase | all associated equally well with Pol12 | dependence for survival on the checkpoint kinases Mec1 and Rad53 | die after a couple of rounds of cell division | completely dependent upon the Mec1 checkpoint kinase | slightly weaker than for wild-type Pol1 | – | –
B2 | – | – | – | – | – | – | – | – | – | abolished interaction with the B subunit | –
B3 | – | – | as efficiently as wild-type Pol1 | – | all associated equally well with Pol12 | – | – | – | – | – | not able to form colonies
